Consider five compounds from ChEMBL document CHEMBL1134337, “Behavioral approach to nondyskinetic dopamine antagonists: identification of seroquel” (J Med Chem, 2001).

Each structure is given as a SMILES string. pIC50: −log10 of the molar value.

Test [1] concerns Mus musculus. Put plainly: Antagonism of apomorphine induced climbing was determined in female swiss -Webster mice after (ip) administration of 20 mg/kg. It is filed as functional. The procedure, abridged:
(§1)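 Female Swiss-Webster mice (about 20 g) were fasted about 24 h, then given test compound or vehicle ip or po (N = 20 per group). Vehicle was 0.5% w/w hydroxypropylmethylcellulose with 0.1% w/w Tween 80 in water. After 30 min, mice received apomorphine HCl 1.25 mg/kg sc. At 13 min, each mouse was watched for 1 min; score was mean of highest and lowest rung of 27. Groups were compared with vehicle by Student's t-test.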

The next test has as its target D(2) dopamine receptor (Rattus norvegicus, UniProt P61169). Put plainly: Inhibition of spiropiperidone binding at dopamine receptor D2 of rat.
In test [2] the test system is Mus musculus. Put plainly: Antagonism of apomorphine induced climbing was determined in female swiss -Webster mice after (ip) administration of 2.5 mg/kg. The class given is functional. The procedure, abridged: as §1
Test [3] deals with Mus musculus. Put plainly: Antagonism of apomorphine induced swimming was determined in female swiss -Wbster mice after (po) administration of 20 mg/kg. The class given is functional.
Test [4] has as its system Mus musculus. Put plainly: Antagonism of apomorphine induced swimming was determined in female swiss -Wbster mice after (po) administration of 2.5 mg/kg. It is filed as functional.
In test [5] the test system is Mus musculus. Put plainly: Antagonism of apomorphine induced swimming was determined in female swiss -Wbster mice after (po) administration of 10 mg/kg. The class given is functional.
Test [6] deals with Mus musculus. Put plainly: Antagonism of apomorphine induced swimming was determined in female swiss -Wbster mice after (po) administration of 5 mg/kg. It is filed as functional.
Test [7] concerns Mus musculus. Put plainly: Antagonism of apomorphine induced climbing was determined in female swiss -Webster mice after (ip) administration of 5 mg/kg. It is filed as functional. The procedure, abridged:
as §1

Test [8] can be described thus: Number of animals showing dyskinesias was determined in haloperidol sensitized 3 cebus monkeys after (po) administration of 80 mg/kg. The class given is functional. The conditions noted are these: dose 10 mg/kg; in the assay text read “10 mg/kg” for “80 mg/kg”. The procedure, abridged:
(§2)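 Adult female and male Cebus monkeys sensitized with oral haloperidol 1 mg/kg once per week until dyskinetic reactions occurred. Test drug given orally (2 mL/kg) in 0.5% w/w hydroxypropylmethylcellulose with 0.1% w/w Tween 80 in distilled water, at least 2 weeks between treatments. Two observers watched continuously for 6-7 h, recording reaction type and severity every 30 min. Score is monkeys with dyskinesias/monkeys tested.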

The test system of test [9] is Mus musculus. Put plainly: Antagonism of apomorphine induced climbing was determined in female swiss -Webster mice after (ip) administration of 10 mg/kg. It is filed as functional. The procedure, abridged: as §1
Test [10] deals with Mus musculus. Put plainly: Antagonism of apomorphine induced climbing was determined in female swiss -Webster mice after (p.o.) +SKF525A administration of 20 mg/kg. The class given is functional. The conditions noted are these: route oral. The procedure, abridged: as §1
For test [11], the system named is Mus musculus. Put plainly: Antagonism of apomorphine induced climbing was determined in female swiss -Webster mice after (po) administration of 20 mg/kg. The class given is functional. The procedure, abridged: as §1
The subject of test [12] is Mus musculus. Put plainly: Antagonism of apomorphine induced climbing was determined in female swiss -Webster mice after (p.o.) +SKF525A administration of 10 mg/kg. The conditions noted are these: route oral. It is filed as functional. The procedure, abridged:
as §1

The subject of test [13] is Mus musculus. Put plainly: Antagonism of apomorphine induced climbing was determined in female swiss -Webster mice after (p.o.) +SKF525A administration of 2.5 mg/kg. The class given is functional. The conditions noted are these: route oral. The procedure, abridged: as §1
Test [14] deals with Mus musculus. Put plainly: Antagonism of apomorphine induced climbing was determined in female swiss -Webster mice after (p.o.) +SKF525A administration of 40 mg/kg. It is filed as functional. The conditions noted are these: route oral. The procedure, abridged:
as §1

Test [15] has as its system Mus musculus. Put plainly: Antagonism of apomorphine induced climbing was determined in female swiss -Webster mice after (po) administration of 2.5 mg/kg. The class given is functional. The procedure, abridged: as §1
In test [16] the test system is Mus musculus. Put plainly: Antagonism of apomorphine induced climbing was determined in female swiss -Webster mice after (po) administration of 5 mg/kg. The class given is functional. The procedure, abridged: as §1
The target of test [17] is D(2) dopamine receptor (Rattus norvegicus) (UniProt P61169). Put plainly: Binding affinity at dopamine receptor D2 from rat by spiropiperidone displacement. The procedure, abridged:
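D2 receptor binding was read as % displacement of spiropiperidone, with test compound at 1000 nM unless stated otherwise. IC50 values used at least five concentrations per compound in triplicate. Each value is the mean of two replicate experiments differing by 5% or less.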

Test [18] relates to Mus musculus. Put plainly: Antagonism of apomorphine induced climbing was determined in female swiss -Webster mice after (po) administration of 40 mg/kg. It is filed as functional. The procedure, abridged:
as §1

Test [19] has as its system Mus musculus. Put plainly: Antagonism of apomorphine induced climbing was determined in female swiss -Webster mice after (p.o.) +SKF525A administration of 5 mg/kg. It is filed as functional. The conditions noted are these: route oral. The procedure, abridged: as §1
The test system of test [20] is Mus musculus. Put plainly: Antagonism of apomorphine induced climbing was determined in female swiss -Webster mice after (ip) administration of 40 mg/kg. The class given is functional. The procedure, abridged:
as §1

In test [21] the test system is Mus musculus. Put plainly: Antagonism of apomorphine induced climbing was determined in female swiss -Webster mice after (po) administration of 10 mg/kg. It is filed as functional. The procedure, abridged:
as §1

The nature of test [22]: Number of animals showing dyskinesias was determined in haloperidol sensitized 2 cebus monkeys after (po) administration of 20 mg/kg. It is filed as functional. The procedure, abridged:
as §2

Test [23] in a line: Number of animals showing dyskinesias was determined in haloperidol sensitized 2 cebus monkeys after (po) administration of 10 mg/kg. It is filed as functional. The procedure, abridged:
as §2

Test [24] deals with Mus musculus. Put plainly: Antagonism of apomorphine induced swimming was determined in female swiss -Webster mice after (ip) administration of 2.5 mg/kg. The class given is functional.
Test [25] relates to Mus musculus. Put plainly: Antagonism of apomorphine induced swimming was determined in female swiss -Webster mice after (ip) administration of 40 mg/kg. It is filed as functional.
Test [26] deals with Mus musculus. Put plainly: Antagonism of apomorphine induced swimming was determined in female swiss -Webster mice after (ip) administration of 20 mg/kg. It is filed as functional.
Test [27] deals with Mus musculus. Put plainly: Antagonism of apomorphine induced swimming was determined in female swiss -Webster mice after (ip) administration of 10 mg/kg. The class given is functional.
Test [28] deals with Mus musculus. Put plainly: Antagonism of apomorphine induced swimming was determined in female swiss -Webster mice after (ip) administration of 5 mg/kg. It is filed as functional.
Test [29] can be described thus: Number of animals showing dyskinesias was determined in haloperidol sensitized cebus monkey after (po) administration of 40 mg/kg. It is filed as functional. The procedure, abridged: as §2
The subject of test [30] is Mus musculus. Put plainly: Antagonism of apomorphine induced climbing was determined in female swiss -Wbster mice after (po) administration of 40 mg/kg. The class given is functional. The procedure, abridged: as §1
The test system of test [31] is Mus musculus. Put plainly: Antagonism of apomorphine induced climbing was determined in female swiss -Wbster mice after (po) administration of 20 mg/kg. The class given is functional. The procedure, abridged: as §1
In test [32] the test system is Mus musculus. Put plainly: Antagonism of apomorphine induced swimming was determined in female swiss -Wbster mice after (po) administration of 40 mg/kg. It is filed as functional.
Test [33] deals with Mus musculus. Put plainly: Antagonism of apomorphine induced climbing was determined in female swiss -Wbster mice after (ip) administration of 40 mg/kg. The class given is functional. The procedure, abridged:
as §1

For test [34], the system named is Mus musculus. Put plainly: Antagonism of apomorphine induced swimming was determined in female swiss -Wbster mice after (po) administration of 80 mg/kg. It is filed as functional.
Test [35] in a line: Number of animals showing dyskinesias was determined in haloperidol sensitized 9 cebus monkeys after (po) administration of 80 mg/kg. It is filed as functional. The procedure, abridged:
as §2

Test [36] relates to Mus musculus. Put plainly: Antagonism of apomorphine induced climbing was determined in female swiss -Wbster mice after (po) administration of 80 mg/kg. The class given is functional. The procedure, abridged: as §1
The subject of test [37] is Mus musculus. Put plainly: Antagonism of apomorphine induced climbing was determined in female swiss -Wbster mice after (ip) administration of 80 mg/kg. It is filed as functional. The procedure, abridged: as §1
Test [38] has as its system Mus musculus. Put plainly: Antagonism of apomorphine induced climbing was determined in female swiss -Wbster mice after (ip) administration of 20 mg/kg. It is filed as functional. The procedure, abridged: as §1

Sequence of D(2) dopamine receptor (Rattus norvegicus) (P61169 whole entry): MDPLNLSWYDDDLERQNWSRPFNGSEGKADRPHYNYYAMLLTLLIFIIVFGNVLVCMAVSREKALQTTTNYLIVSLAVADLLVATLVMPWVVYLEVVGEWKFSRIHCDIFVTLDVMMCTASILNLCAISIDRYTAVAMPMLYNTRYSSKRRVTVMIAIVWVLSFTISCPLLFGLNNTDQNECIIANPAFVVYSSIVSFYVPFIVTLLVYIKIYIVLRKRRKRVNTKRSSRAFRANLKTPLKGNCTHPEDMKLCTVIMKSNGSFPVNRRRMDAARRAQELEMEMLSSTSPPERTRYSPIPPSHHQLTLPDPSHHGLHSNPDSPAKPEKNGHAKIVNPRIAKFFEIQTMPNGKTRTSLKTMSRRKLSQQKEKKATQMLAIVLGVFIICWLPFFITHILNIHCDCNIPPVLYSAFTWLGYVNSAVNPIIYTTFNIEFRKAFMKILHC
Sequence of D(2) dopamine receptor (P61169 whole entry): as above

As to `CN1CCN(C2=Nc3ccc(O)cc3Sc3ccccc32)CC1`, the Activity with Mus musculus [1] is given as 1; with Mus musculus [2] it was 18; in the test on Mus musculus [3], 32; with Mus musculus [4], 3; in the test on Mus musculus [5], 34; in the test on Mus musculus [6] it was 10. For the same compound, the results for the Activity in the test with Mus musculus [7] and with Mus musculus [9] were 13 and 1, respectively. Further, the pIC50 (usually the negative decadic logarithm of the IC50, by convention in mol/L) at D(2) dopamine receptor was 7.31. In test [8], the No of monkeys is reported as 3.

Consider `CN1CCN(C2=Nc3ccccc3Oc3ccccc32)CC1`, for which the Activity in the test on Mus musculus [10] was 18; with Mus musculus [1] it was 0; in the test on Mus musculus [2], 19; in the test with Mus musculus [11] it was 3; in the test with Mus musculus [12], 24; in the test on Mus musculus [13] it was 25. In addition, the Activity in the test on Mus musculus [14] is 19; with Mus musculus [15], 19; in the test with Mus musculus [16] it was 13; in the test with Mus musculus [18], 3; in the test with Mus musculus [19], 19; with Mus musculus [7] it was 13. Further, the Activity is recorded as 3 in the test with Mus musculus [20], 2 in the test with Mus musculus [9] and 10 with Mus musculus [21]. The % displacement of spiropiperidone in test [17] is 27%.

As for `COCC(CN1CCN(C2=Nc3ccccc3Sc3ccccc32)CC1)OC` (configuration not stated), the Activity is listed as 2 in the test on Mus musculus [1]; 5 with Mus musculus [24]; 18 with Mus musculus [2]; 33 in the test with Mus musculus [25]; 28 in the test with Mus musculus [26]; 17 in the test on Mus musculus [27]. The Activity in the test on Mus musculus [7] was found to be 5; in the test with Mus musculus [28], 9; in the test with Mus musculus [20], 0; in the test with Mus musculus [9], 1. Moreover, the No of monkeys in [22] and in test [23] was 1 each time. Moreover, at D(2) dopamine receptor, the pIC50 was 6.10.

Turning to `c1ccc2c(c1)N=C(N1CCN(CC3COCCO3)CC1)c1ccccc1S2` (configuration not stated), the No of monkeys in test [29] was 2. Moreover, the Activity with Mus musculus [1] is reported as 0; in the test with Mus musculus [24], 8; with Mus musculus [2] it was 14; in the test on Mus musculus [25], 30; with Mus musculus [26] it was 20; in the test with Mus musculus [27] it was 20. For the same compound, the Activity in the test with Mus musculus [7] worked out at 6; in the test on Mus musculus [28] it was 13; in the test on Mus musculus [20], 2; in the test on Mus musculus [9], 1. In addition, the % displacement of spiropiperidone in [17] is 50%.

For `OCCOCCN1CCN(C2=Nc3ccccc3Cc3ccccc32)CC1`, the Activity was 17 in the test with Mus musculus [30]; 24 with Mus musculus [31]; 1 with Mus musculus [32]; 17 in the test with Mus musculus [33]; 3 in the test with Mus musculus [34]; 10 in the test with Mus musculus [36]. Also, the Activity in the test on Mus musculus [37] is 2; in the test on Mus musculus [3], 1; with Mus musculus [38], 21. Also, the No of monkeys in test [35] was found to be 0. For the same compound, the % displacement of spiropiperidone in [17] stood at 22%.
